Active and inactive are the calls of the source. No cut-off for these calls is given here.
Experiments:
[1] = target: Vascular endothelial growth factor receptor 2 (Homo sapiens) (UniProt P35968); assay: Inhibition of human VEGFR2 at 1 uM using polyEY as substrate in presence of 33P-ATP by ProQinase assay
[2] = target: Ephrin type-A receptor 4 (Homo sapiens) (UniProt P54764); assay: Inhibition of human EPHA4 at 1 uM using polyEY as substrate in presence of 33P-ATP by ProQinase assay
[3] = target: Sphingosine kinase 2 (Homo sapiens) (UniProt Q9NRA0); assay: Inhibition of recombinant human N-terminal His6-tagged SPHK2 (1 to 654 residues) expressed in baculovirus expression system at 1 uM using sphingosine as substrate incubated for 40 mins by ADP-Glo assay
[4] = target: Dual specificity protein kinase CLK1 (Homo sapiens) (UniProt P49759); assay: Inhibition of human CLK1 at 1 uM using autophos as substrate in presence of 33P-ATP by ProQinase assay
[5] = target: Phosphatidylinositol 4-phosphate 5-kinase type-1 gamma (Homo sapiens, UniProt O60331); assay: Inhibition of human PIP5K1C using PI/PS as substrate by ADP-Glo assay
[6] = target: Phosphorylase b kinase gamma catalytic chain, skeletal muscle/heart isoform (Homo sapiens) (UniProt Q16816); assay: (§1) Inhibition of recombinant human N-terminal GST-tagged PHKgamma1 (2 to 297 residues) expressed in Escherichia coli assessed as remaining activity at 1 uM using phosphorylase b peptide as substrate incubated for 30 mins in presence of [gamma-33P]ATP by filter binding method relative to control
[7] = target: Activin receptor type-1 (Homo sapiens) (UniProt Q04771); assay: Inhibition of human ACVR1 at 1 uM using RBER-GSK3 as substrate in presence of 33P-ATP by ProQinase assay
[8] = target: Phosphatidylinositol 3-kinase C2 domain-containing subunit gamma (Homo sapiens) (UniProt O75747); assay: Inhibition of PI3KC2gamma (unknown origin) at 1 uM
[9] = target: Phosphatidylinositol 4-kinase beta (Homo sapiens, UniProt Q9UBF8); assay: Inhibition of human PI4KB using PI as substrate by ADP-Glo assay
[10] = target: Mitogen-activated protein kinase kinase kinase kinase 2 (Homo sapiens) (UniProt Q12851); assay: Inhibition of human MAP4K2 at 1 uM using 3xChocktide-PKC as substrate in presence of 33P-ATP by ProQinase assay
[11] = target: Serine/threonine-protein kinase DCLK2 (Homo sapiens) (UniProt Q8N568); assay: Inhibition of human DCAMKL2 at 1 uM using RBER-CHKtide as substrate in presence of 33P-ATP by ProQinase assay
[12] = target: Ephrin type-A receptor 1 (Homo sapiens) (UniProt P21709); assay: Inhibition of human EPHA1 at 1 uM using polyEY as substrate in presence of 33P-ATP by ProQinase assay
[13] = target: Casein kinase I isoform epsilon (Homo sapiens) (UniProt P49674); assay: Inhibition of human CK1epsilon at 1 uM using casein as substrate in presence of 33P-ATP by ProQinase assay
[14] = target: Macrophage colony-stimulating factor 1 receptor (Homo sapiens) (UniProt P07333); assay: Inhibition of human CSF1R at 1 uM using polyEY as substrate in presence of 33P-ATP by ProQinase assay
[15] = target: NUAK family SNF1-like kinase 1 (Homo sapiens) (UniProt O60285); assay: Inhibition of human ARK5 at 1 uM using RBER-CHKtide as substrate in presence of 33P-ATP by ProQinase assay
[16] = target: Dual specificity protein kinase TTK (Homo sapiens) (UniProt P33981); assay: Inhibition of human TTK at 1 uM using RBER-CHKtide as substrate in presence of 33P-ATP by ProQinase assay
[17] = target: Hepatocyte growth factor receptor (Homo sapiens) (UniProt P08581); assay: Inhibition of human MET at 1 uM using poly(Ala,Glu,Lys,Tyr) as substrate in presence of 33P-ATP by ProQinase assay
[18] = target: Mitogen-activated protein kinase kinase kinase kinase 3 (Homo sapiens) (UniProt Q8IVH8); assay: (§2) Inhibition of recombinant human MAP4K3 (1 to 873 residues) expressed in baculovirus infected Sf21 cells assessed as remaining activity at 1 uM using MBP as substrate incubated for 30 mins in presence of [gamma-33P]ATP by filter binding method relative to control
[19] = target: Casein kinase 2 (Homo sapiens) (UniProt P67870+P68400+P19784+Q8NEV1); assay: Inhibition of CK2 (unknown origin) assessed as remaining activity at 1 uM relative to control; assay type: protein assay
Method in brief: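 Dundee panel of 140 protein kinases, tested at a single 1 μM concentration. Each assay was run in triplicate. Remaining activity is expressed relative to a control reaction without inhibitor, as mean ± S.D. Conditions for each kinase were those of the screening centre.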

[20] = test system: Ribosomal protein S6 kinase beta-1 (Homo sapiens), P23443 [T412E]; assay: Inhibition of recombinant human His6-tagged S6K1 T412E mutant (1 to 421 residues) expressed in baculovirus infected sf21 cells assessed as remaining activity at 1 uM using KKRNRTLTVas substrate incubated for 30 mins in presence of [gamma-33P]ATP by filter binding method relative to control
[21] = target: Serine/threonine-protein kinase Nek11 (Homo sapiens) (UniProt Q8NG66); assay: Inhibition of human NEK11 at 1 uM using MBP as substrate in presence of 33P-ATP by ProQinase assay
[22] = target: Tyrosine-protein kinase ABL1 (Homo sapiens) (UniProt P00519); assay: as §1, with “ABL (118” for “PHKgamma1 (2”, “535” for “297”, “coli co-expressed with His-tagged YopH” for “coli”, “EAIYAAPFAKKK” for “phosphorylase b peptide”
[23] = test system: PI3-kinase p110-alpha/p85-alpha (Homo sapiens), P27986+P42336 [E545K]; assay: Inhibition of recombinant human N-terminal His6-tagged PI3Kalpha E545K mutant (2 to 1068 residues)/p85A (1 to 724 residues) expressed in baculovirus expression system at 1 uM using diC8 PIP2 as substrate incubated for 80 mins by ADP-Glo assay
[24] = test system: RAC-alpha serine/threonine-protein kinase (Homo sapiens), P31749 [S473D]; assay: as §2, with “His6-tagged PKBalpha S473D mutant (118” for “MAP4K3 (1”, “480” for “873”, “crosstide peptide” for “MBP”
[25] = target: Non-receptor tyrosine-protein kinase TYK2 (Homo sapiens) (UniProt P29597); assay: Inhibition of human TYK2 at 1 uM using poly(Ala,Glu,Lys,Tyr) as substrate in presence of 33P-ATP by ProQinase assay
[26] = target: Diacylglycerol kinase kappa (Homo sapiens) (UniProt Q5KSL6); assay: Inhibition of DGKkappa (unknown origin) at 1 uM
[27] = target: Mitogen-activated protein kinase kinase kinase 1 (Homo sapiens) (UniProt Q13233); assay: Inhibition of human MAP3K1 at 1 uM using bio-4xCHKT as substrate in presence of 33P-ATP by ProQinase assay
Mitogen-activated protein kinase kinase kinase 1 (Homo sapiens), sequence (Q13233 whole entry): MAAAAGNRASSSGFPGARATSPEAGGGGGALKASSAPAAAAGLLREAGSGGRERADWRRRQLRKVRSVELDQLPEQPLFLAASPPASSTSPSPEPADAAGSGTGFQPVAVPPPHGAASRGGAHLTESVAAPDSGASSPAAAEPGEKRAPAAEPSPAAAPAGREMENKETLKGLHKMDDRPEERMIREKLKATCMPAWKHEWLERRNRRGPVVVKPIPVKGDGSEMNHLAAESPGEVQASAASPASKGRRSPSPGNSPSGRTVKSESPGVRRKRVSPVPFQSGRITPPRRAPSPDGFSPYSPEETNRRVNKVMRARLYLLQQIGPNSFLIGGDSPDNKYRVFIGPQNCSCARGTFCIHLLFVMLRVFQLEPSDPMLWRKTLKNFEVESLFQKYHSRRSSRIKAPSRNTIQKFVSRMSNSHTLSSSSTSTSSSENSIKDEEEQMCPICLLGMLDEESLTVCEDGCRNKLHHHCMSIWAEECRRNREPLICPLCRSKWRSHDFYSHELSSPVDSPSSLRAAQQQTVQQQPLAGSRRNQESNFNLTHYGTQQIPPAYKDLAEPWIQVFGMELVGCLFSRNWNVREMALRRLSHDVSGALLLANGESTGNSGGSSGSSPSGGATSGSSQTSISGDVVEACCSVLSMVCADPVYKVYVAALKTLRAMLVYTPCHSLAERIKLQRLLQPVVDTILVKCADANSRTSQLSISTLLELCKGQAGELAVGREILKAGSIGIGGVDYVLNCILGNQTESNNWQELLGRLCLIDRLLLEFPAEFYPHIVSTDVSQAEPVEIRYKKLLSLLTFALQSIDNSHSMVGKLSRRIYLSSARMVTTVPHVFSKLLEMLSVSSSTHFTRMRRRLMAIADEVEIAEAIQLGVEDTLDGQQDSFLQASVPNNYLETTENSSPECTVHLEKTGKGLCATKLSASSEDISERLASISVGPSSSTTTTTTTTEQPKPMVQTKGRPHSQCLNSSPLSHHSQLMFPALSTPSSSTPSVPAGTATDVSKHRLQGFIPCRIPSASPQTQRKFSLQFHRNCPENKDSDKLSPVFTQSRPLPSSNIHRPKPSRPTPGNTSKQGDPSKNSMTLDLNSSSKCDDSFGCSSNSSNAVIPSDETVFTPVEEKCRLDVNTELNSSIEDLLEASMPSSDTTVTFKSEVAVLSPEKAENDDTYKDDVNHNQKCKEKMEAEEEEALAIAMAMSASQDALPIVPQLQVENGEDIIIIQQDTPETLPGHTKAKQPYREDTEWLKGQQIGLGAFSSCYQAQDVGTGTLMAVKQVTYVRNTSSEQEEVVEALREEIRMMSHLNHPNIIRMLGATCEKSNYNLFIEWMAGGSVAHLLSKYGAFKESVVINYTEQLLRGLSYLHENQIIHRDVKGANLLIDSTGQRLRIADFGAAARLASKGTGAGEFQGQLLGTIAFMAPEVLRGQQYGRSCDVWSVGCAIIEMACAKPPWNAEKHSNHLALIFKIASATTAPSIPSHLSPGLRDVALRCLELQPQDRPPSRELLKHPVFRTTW

Non-receptor tyrosine-protein kinase TYK2 (Homo sapiens), sequence (P29597 whole entry): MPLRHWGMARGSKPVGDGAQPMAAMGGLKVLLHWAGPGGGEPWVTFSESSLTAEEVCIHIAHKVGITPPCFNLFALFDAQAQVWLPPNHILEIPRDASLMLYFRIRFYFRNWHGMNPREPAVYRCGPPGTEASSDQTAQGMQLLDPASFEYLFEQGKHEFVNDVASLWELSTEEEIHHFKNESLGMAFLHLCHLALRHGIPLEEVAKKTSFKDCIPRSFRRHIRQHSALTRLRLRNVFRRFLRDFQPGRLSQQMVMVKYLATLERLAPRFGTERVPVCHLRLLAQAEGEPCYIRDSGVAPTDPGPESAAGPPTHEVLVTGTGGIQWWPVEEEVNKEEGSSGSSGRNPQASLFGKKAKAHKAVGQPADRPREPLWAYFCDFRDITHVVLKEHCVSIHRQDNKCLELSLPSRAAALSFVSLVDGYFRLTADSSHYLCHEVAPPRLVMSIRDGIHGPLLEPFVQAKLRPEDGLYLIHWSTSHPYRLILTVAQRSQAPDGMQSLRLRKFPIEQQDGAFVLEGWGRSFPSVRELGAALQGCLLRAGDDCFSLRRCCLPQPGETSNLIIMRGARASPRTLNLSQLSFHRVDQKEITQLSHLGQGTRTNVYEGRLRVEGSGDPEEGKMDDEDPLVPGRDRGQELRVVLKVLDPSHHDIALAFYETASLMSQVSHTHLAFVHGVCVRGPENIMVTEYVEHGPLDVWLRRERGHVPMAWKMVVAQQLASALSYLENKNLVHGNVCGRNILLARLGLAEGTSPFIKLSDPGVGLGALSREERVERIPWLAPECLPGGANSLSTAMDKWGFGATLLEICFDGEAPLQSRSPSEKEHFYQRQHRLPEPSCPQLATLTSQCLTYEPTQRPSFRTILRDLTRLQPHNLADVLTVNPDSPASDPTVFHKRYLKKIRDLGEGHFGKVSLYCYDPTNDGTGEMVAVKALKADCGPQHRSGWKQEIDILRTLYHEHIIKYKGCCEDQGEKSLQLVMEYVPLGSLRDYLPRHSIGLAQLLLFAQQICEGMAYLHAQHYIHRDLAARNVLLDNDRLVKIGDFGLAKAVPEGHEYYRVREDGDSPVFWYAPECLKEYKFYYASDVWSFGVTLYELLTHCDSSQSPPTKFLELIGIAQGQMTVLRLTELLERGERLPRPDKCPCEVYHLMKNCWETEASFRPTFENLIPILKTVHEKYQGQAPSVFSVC
Phosphorylase b kinase gamma catalytic chain, skeletal muscle/heart isoform (Homo sapiens), sequence (Q16816 whole entry, looked up, the tested form may be a part, canonical isoform): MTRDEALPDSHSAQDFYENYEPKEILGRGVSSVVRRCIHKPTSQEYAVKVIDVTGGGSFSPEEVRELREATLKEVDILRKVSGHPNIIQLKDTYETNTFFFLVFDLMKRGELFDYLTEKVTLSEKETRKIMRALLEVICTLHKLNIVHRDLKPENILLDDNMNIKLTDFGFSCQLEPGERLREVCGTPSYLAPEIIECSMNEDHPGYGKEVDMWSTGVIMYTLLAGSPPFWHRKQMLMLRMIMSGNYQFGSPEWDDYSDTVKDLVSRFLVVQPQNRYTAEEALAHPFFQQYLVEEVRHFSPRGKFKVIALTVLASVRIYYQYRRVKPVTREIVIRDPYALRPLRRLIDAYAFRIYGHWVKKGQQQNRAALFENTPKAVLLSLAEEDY
Phosphatidylinositol 4-phosphate 5-kinase type-1 gamma, sequence (O60331 whole entry, the tested form may be a part, canonical isoform): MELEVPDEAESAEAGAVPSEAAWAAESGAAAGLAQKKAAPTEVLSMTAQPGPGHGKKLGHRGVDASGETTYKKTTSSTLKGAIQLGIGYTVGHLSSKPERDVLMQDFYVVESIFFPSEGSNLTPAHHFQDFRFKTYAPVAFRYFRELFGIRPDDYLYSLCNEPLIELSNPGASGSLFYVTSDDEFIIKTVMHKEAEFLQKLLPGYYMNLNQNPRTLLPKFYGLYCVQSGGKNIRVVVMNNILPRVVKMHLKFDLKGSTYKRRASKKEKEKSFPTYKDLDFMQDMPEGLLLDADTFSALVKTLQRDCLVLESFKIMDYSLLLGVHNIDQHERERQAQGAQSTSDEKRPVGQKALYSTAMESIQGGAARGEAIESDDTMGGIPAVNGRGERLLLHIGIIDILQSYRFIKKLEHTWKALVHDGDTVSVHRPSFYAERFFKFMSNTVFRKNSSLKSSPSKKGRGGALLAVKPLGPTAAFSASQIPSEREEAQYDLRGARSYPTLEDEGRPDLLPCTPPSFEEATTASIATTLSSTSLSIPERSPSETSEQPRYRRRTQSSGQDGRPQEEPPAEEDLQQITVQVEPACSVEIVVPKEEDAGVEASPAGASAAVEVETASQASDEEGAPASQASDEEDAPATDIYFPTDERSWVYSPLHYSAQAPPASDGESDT
Mitogen-activated protein kinase kinase kinase kinase 3 (Homo sapiens), sequence (Q8IVH8 whole entry, the tested form may be a part): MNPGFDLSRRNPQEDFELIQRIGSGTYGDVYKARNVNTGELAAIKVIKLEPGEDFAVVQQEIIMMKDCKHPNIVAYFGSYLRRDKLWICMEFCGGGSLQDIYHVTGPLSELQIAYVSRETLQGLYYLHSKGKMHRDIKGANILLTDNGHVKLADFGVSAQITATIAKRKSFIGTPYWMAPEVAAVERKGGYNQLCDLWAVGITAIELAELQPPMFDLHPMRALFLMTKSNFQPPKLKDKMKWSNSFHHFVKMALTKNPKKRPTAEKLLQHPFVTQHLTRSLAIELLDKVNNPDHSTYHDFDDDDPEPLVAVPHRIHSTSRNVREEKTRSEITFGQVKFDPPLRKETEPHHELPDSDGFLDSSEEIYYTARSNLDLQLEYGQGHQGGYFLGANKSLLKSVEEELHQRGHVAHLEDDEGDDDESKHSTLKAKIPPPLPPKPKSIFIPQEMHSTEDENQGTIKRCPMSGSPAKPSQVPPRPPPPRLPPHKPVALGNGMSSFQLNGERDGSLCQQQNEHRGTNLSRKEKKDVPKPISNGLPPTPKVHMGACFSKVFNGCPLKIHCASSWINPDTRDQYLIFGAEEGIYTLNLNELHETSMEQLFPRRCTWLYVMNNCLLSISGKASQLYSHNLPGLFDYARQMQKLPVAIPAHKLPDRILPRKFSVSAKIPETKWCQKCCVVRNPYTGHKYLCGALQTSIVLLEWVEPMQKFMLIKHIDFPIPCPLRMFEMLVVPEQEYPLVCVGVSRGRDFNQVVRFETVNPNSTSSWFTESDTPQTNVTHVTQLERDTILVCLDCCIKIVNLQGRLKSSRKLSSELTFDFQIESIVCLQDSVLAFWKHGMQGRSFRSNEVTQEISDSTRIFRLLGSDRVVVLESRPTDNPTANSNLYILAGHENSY
Casein kinase I isoform epsilon (Homo sapiens), sequence (P49674 whole entry, looked up, canonical isoform): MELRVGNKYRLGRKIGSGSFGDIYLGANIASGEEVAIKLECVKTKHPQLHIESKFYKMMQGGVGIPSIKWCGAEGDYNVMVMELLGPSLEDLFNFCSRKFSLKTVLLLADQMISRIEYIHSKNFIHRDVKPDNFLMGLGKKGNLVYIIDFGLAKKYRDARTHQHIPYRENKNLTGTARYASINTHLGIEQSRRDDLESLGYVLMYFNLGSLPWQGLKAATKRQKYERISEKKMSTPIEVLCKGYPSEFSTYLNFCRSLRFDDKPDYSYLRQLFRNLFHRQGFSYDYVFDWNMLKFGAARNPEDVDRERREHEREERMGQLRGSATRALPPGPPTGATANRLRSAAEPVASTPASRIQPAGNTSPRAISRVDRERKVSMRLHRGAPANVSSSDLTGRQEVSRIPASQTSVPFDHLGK

CC(C)(O)CNc1ncc(-c2ccnc(Nc3ccnc(Cl)c3)n2)c(CC2CC2)n1
inhibition [1]: inactive
inhibition [2]: inactive
inhibition [3]: inactive
inhibition [4]: inactive
IC50 [5]: 3.37 µM
Activity [6]: 105%
inhibition [7]: inactive
inhibition [8]: inactive
IC50 [9]: > 10 µM
inhibition [10]: inactive
inhibition [11]: inactive
inhibition [12]: inactive
inhibition [13]: inactive
inhibition [14]: inactive
inhibition [15]: inactive
inhibition [16]: inactive
inhibition [17]: inactive
Activity [18]: 117%
Activity [19]: 111%
Activity [20]: 116%
inhibition [21]: inactive
Activity [22]: 87%
inhibition [23]: inactive
Activity [24]: 116%
inhibition [25]: inactive
inhibition [26]: inactive
inhibition [27]: inactive

Reference: ChEMBL document CHEMBL5705899 (Biochem J, 2014)
